# Residues, ends and D or L forms follow the SMILES beside them.
# Tests used:
# [1] = target: Opioid receptors; mu & delta (Rattus norvegicus) (UniProt P33533+P33535); assay: Selectivity for mu 1 and delta 1 opioid receptors; assay type: protein assay
# [2] = target: Delta-type opioid receptor (Homo sapiens, UniProt P41143); assay: Inhibition of delta opioid receptor mediated GTPgammaS binding to CHO cell membranes; assay type: functional
# Method in brief: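 Purchased CHO-hδ cell membranes at 10 µg/mL, coupled to SPA beads at 5 mg/mL. Incubated with 0.5 nM [35S]GTPγS and 50 µM GDP in 50 mM HEPES pH 7.6 with 5 mM MgCl2, 100 mM NaCl, 1 mM DTT and 1 mM EDTA. Increasing agonist concentrations stimulated binding. Basal binding measured without agonist; nonspecific binding with 10 µM unlabeled GTPγS.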
# [3] = target: Mu-type opioid receptor (Cavia porcellus, UniProt P97266); assay: Inhibition of mu opioid receptor mediated GTPgammaS binding to CHO cell membranes; assay type: functional
# Mu-type opioid receptor (Cavia porcellus, UniProt P97266), sequence (P97266 whole entry): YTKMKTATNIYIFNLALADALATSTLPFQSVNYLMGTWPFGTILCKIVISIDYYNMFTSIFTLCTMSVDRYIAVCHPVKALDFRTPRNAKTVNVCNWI
# [4] = target: Delta-type opioid receptor (Rattus norvegicus, UniProt P33533); assay: Binding affinity for delta opioid receptor of rat brain
# Delta-type opioid receptor (Rattus norvegicus, UniProt P33533), sequence (P33533 whole entry): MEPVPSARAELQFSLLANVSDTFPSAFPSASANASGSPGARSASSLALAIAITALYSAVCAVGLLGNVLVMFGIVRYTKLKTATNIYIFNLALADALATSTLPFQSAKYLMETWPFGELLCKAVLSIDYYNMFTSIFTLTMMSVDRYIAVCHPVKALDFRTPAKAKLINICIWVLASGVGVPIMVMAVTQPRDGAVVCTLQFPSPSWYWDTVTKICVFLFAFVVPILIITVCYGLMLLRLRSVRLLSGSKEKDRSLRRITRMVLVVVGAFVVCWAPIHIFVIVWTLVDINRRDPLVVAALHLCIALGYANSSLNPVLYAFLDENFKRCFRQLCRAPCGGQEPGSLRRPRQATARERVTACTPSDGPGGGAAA
# Method in brief: (§1)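 Male Wistar rat forebrain membranes in 50 mM Tris HCl pH 7.4 with 5 mM MgCl2. Incubated 2.5 h at 25 °C with ~4 nM [3H]DPDPE (δ) or ~0.8 nM [3H]DAMGO (μ). Filtered, rinsed with 10 mM HEPES pH 7.4 and counted by liquid scintillation. Ki derived from a range of test concentrations; single-concentration data expressed as % inhibition of specific binding.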
# [5] = target: Mu-type opioid receptor (Rattus norvegicus, UniProt P33535); assay: Binding affinity for Mu opioid receptor of rat brain; method in brief: as §1
# Mu-type opioid receptor (Rattus norvegicus, UniProt P33535), sequence (P33535 whole entry): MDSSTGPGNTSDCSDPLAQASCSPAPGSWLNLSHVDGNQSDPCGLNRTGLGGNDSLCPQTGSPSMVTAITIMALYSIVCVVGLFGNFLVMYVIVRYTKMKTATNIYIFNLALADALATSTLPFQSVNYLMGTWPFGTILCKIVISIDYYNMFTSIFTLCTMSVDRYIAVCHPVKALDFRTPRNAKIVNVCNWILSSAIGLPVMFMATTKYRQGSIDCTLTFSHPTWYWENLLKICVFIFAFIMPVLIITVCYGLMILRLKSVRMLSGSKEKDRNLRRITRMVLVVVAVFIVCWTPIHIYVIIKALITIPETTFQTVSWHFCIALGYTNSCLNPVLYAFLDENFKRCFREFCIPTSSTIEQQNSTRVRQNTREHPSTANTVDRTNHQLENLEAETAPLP
# [6] = target: Kappa-type opioid receptor (Cavia porcellus, UniProt P41144); assay: Binding affinity for kappa opioid receptor of guinea pig cerebellum; assay type: tissue-based
# Kappa-type opioid receptor (Cavia porcellus, UniProt P41144), sequence (P41144 whole entry): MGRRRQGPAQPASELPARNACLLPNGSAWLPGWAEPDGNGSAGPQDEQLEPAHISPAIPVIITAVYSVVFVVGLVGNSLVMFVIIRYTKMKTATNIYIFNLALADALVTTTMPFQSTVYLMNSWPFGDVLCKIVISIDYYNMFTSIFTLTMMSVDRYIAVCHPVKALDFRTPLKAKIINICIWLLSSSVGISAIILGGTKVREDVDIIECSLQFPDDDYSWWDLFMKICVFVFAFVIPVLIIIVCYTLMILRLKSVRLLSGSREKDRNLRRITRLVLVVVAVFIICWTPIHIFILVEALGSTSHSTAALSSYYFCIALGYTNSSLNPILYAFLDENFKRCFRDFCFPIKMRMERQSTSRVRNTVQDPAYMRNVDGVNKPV
# [7] = target: Kappa-type opioid receptor (Homo sapiens, UniProt P41145); assay: Inhibition of rabbit vas deferens contractions; assay type: functional, Oryctolagus cuniculus; settings: target entry is the homologue from another species
# Kappa-type opioid receptor (Homo sapiens, UniProt P41145), sequence (P41145 whole entry): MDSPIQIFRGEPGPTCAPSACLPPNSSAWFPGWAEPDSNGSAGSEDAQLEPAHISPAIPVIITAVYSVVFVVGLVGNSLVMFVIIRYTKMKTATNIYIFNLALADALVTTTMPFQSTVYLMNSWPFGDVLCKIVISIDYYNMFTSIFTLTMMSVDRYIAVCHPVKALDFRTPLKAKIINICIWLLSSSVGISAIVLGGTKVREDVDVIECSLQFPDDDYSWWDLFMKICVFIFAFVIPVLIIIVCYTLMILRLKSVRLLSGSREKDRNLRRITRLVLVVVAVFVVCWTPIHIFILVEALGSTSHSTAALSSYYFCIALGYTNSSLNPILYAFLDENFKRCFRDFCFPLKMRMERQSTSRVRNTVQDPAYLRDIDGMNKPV
# Method in brief: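 κ functional study run on rabbit vas deferens tissue.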
# [8] = tested on: Mus musculus; assay: Percent inhibition of mouse abdominal constriction at a dose of 10 ug upon intracerebro ventricular administration; assay type: functional, Abdomen
# Method in brief: (§2)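 Male CD1 mice (18–40 g), n = 10 per group, dosed sc (10 mL/kg volume) or icv. Then challenged ip with acetylcholine bromide dissolved in distilled water (5.5 mg/kg as printed), given at 0.20 mL/20 g.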
# [9] = tested on: Mus musculus; assay: Percent inhibition of mouse abdominal constriction at a dose of 100 mg/kg when administered subcutaneously; assay type: functional; settings: Abdomen, sc, route subcutaneous; method in brief: as §2
# [10] = tested on: Mus musculus; assay: Percent inhibition of mouse abdominal constriction at a dose of 100 ug upon intracerebro ventricular administration; assay type: functional, Abdomen; method in brief: as §2
# Delta-type opioid receptor (Homo sapiens, UniProt P41143), sequence (P41143 whole entry): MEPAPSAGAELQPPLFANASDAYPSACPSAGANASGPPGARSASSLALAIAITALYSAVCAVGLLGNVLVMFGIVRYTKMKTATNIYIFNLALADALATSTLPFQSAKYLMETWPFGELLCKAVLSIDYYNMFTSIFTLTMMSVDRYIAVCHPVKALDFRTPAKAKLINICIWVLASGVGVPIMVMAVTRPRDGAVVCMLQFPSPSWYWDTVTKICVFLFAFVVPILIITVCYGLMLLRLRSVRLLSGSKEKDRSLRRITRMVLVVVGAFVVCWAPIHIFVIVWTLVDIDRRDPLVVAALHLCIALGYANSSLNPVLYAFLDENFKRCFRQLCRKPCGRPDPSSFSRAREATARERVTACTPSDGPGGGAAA
# Opioid receptors; mu & delta (Rattus norvegicus), sequence (P33533 whole entry, looked up): as the sequence (P33533 whole entry) above
# Opioid receptors; mu & delta (Rattus norvegicus), sequence (P33535 whole entry, looked up): as the sequence (P33535 whole entry) above
SMILES,Selectivity [1],EC50 [2] [nM],EC50 [3] [nM],Ki [4] [nM],Ki [5] [nM],other results
N[C@@H](Cc1ccc(O)cc1)C(=O)N1Cc2ccccc2C[C@H]1C(=O)NCCc1ccccc1 (HELM PEPTIDE1{Y.[Tic].[c1ccc(CCN[*:1])cc1]}$$$$V2.0),13,82,2120,5.2,69,
N[C@@H](Cc1ccc(O)cc1)C(=O)N1Cc2ccccc2C[C@H]1c1nc(-c2ccccc2)c[nH]1,63,25,2400,0.9,54.7,Ki [6]: 124 nM; EC50 [7]: > 30 nM; Inhibition [8]: 40%; inhibition in vivo at 100 mg/kg [9]: 0%; Inhibition [10]: 100%
"N[C@@H](Cc1ccc(O)cc1)C(=O)N1Cc2ccccc2C[C@H]1c1nc2ccccc2[nH]1 (single isomer, unassigned) [listing 1 of 2 here]",,440,,49.6,> 100,
N[C@@H](Cc1ccc(O)cc1)C(=O)N1Cc2ccccc2C[C@H]1c1nc2ccccc2[nH]1 [listing 1 of 2 here],> 6,,,,,
Cc1[nH]c([C@@H]2Cc3ccccc3CN2C(=O)[C@@H](N)Cc2ccc(O)cc2)nc1-c1ccccc1 (stereo in doubt; 4c) [listing 1 of 2 here],,1.4,> 10000,0.3,20.7,
CCCc1nc([C@@H]2Cc3ccccc3CN2C(=O)[C@@H](N)Cc2ccc(O)cc2)[nH]c1C,,85,,62.7,> 100,
N[C@@H](Cc1ccc(O)cc1)C(=O)N1Cc2ccccc2C[C@H]1c1nc2ccccc2[nH]1 [listing 2 of 2 here],,37,> 10000,15.1,> 100,
"CCCc1nc([C@@H]2Cc3ccccc3CN2C(=O)[C@@H](N)Cc2ccc(O)cc2)[nH]c1C (single isomer, unassigned)",,,,> 100,> 100,
CCCc1[nH]c([C@@H]2Cc3ccccc3CN2C(=O)[C@@H](N)Cc2ccc(O)cc2)nc1C,> 1,,,,,
N[C@@H](Cc1ccc(O)cc1)C(=O)N1Cc2ccccc2C[C@H]1c1nc(Br)c(-c2ccccc2)[nH]1,14,,,,,
Cc1[nH]c([C@@H]2CCCCN2C(=O)[C@@H](N)Cc2ccc(O)cc2)nc1-c1ccccc1,0.1,542,153,21.5,1.5,
CCCc1c[nH]c([C@@H]2Cc3ccccc3N2C(=O)[C@@H](N)CC)n1,,,,> 100,> 100,
Cc1[nH]c([C@@H]2CCCN2C(=O)[C@@H](N)Cc2ccc(O)cc2)nc1-c1ccccc1,< 0.02,,1300,> 100,23.1,
Cc1[nH]c([C@@H]2Cc3ccccc3CN2C(=O)[C@@H](N)Cc2ccc(O)cc2)nc1-c1ccccc1 (stereo in doubt) [listing 1 of 2 here],4,,,,,
Cc1[nH]c([C@@H]2Cc3ccccc3CN2C(=O)[C@@H](N)Cc2ccc(O)cc2)nc1-c1ccccc1 (stereo in doubt) [listing 2 of 2 here],,127,,19.4,85.6,
Cc1[nH]c([C@@H]2Cc3ccccc3CN2C(=O)[C@@H](N)Cc2ccc(O)cc2)nc1-c1ccccc1 (stereo in doubt; 4c) [listing 2 of 2 here],75,,,,,
N[C@@H](Cc1ccc(O)cc1)C(=O)N1Cc2ccccc2C[C@H]1c1nc(-c2ccccc2)c(Br)[nH]1,,1.9,> 10000,0.11,11.6,
CN(C)C(=O)C(CCN1CCC(O)(c2ccc(Cl)cc2)CC1)(c1ccccc1)c1ccccc1 [LOPERAMIDE],,,58,50.1,,
"N[C@@H](Cc1ccc(O)cc1)C(=O)N1Cc2ccccc2C[C@H]1c1nc2ccccc2[nH]1 (single isomer, unassigned) [listing 2 of 2 here]",> 2,,,,,

# Reference: ChEMBL document CHEMBL1137980, “Rationale, design, and synthesis of novel phenyl imidazoles as opioid receptor agonists for gastrointestinal disorders” (J Med Chem, 2004)
